Data on 2 molecules can be found in ChEMBL document CHEMBL5712077, “Secreted heat shock protein 90 promotes prostate cancer stem cell heterogeneity” (Oncotarget, 2017).

Settings in all cases: time 3.0 day
The target of assay [1] is Histone-lysine N-methyltransferase EZH2 (Homo sapiens) (UniProt Q15910). Description: Inhibition of EZH2 in human DU-145 cells expressing Hsp90 assessed as decrease in spheroid growth at 500 nM for 3 days and cells were treated post-spheroid suspension by microscopic analysis. The class given is cell-based. The procedure, abridged:
(§1)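 Spheroid passaging with inhibitor exposure. Pre-treatment: inhibitor given for 3 days before suspension. Post-treatment: inhibitor given at initial suspension. Continuous: 3-day pre-treatment, then kept on inhibitor in spheroid culture. Cells seeded at 2000 per well in low-attachment plates in DMEM/F12 with N2 and B27. Spheres of at least 5 cells counted at day 10-14 for each passage. Compared with untreated cells by Student's t-test.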

Assay [2] has the same target. As to the kind of experiment: Inhibition of EZH2 in human ARCaPE cells expressing Hsp90 assessed as decrease in spheroid growth at 500 nM for 3 days and cells were treated under continuous condition by microscopic analysis. The class given is cell-based. The method, boiled down:
as §1

Assay [3] shares this target. Description: Inhibition of EZH2 in human DU-145 cells expressing Hsp90 assessed as decrease in spheroid growth at 500 nM for 3 days and cells were treated pre-spheroid suspension by microscopic analysis. Type of assay: cell-based. The method, boiled down:
as §1

Assay [4] shares this target. As to the kind of experiment: Inhibition of EZH2 in human DU-145 cells expressing Hsp90 assessed as decrease in spheroid growth at 500 nM for 3 days and cells were treated under continuous condition by microscopic analysis. Type of assay: cell-based. The procedure, abridged:
as §1

Assay [5] has the same target. Description: Inhibition of EZH2 in human ARCaPE cells expressing Hsp90 assessed as decrease in spheroid growth at 500 nM for 3 days and cells were treated post-spheroid suspension by microscopic analysis. Type of assay: cell-based. The procedure, abridged: as §1
For assay [6] the target is unchanged. Description: Inhibition of EZH2 in human ARCaPE cells expressing Hsp90 assessed as reduction in side population at 500 nM after 3 days by Hoechst staining based flow cytometry. Type of assay: cell-based. The procedure, abridged:
(§2)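 Side population by flow cytometry after 3 days of inhibitor treatment. Cells at 1 x 10^6/mL in culture medium were stained with Hoechst 33342 at 5 ug/mL for 2 h at 37C, protected from light. Propidium iodide excluded dead cells. UV laser; Hoechst red 620 nm against blue 448 nm. Gate set on 50 uM verapamil controls. At least three repeats, Student's t-test.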
Background: In flow cytometry, cells or beads pass a laser one at a time.

The target is the same in assay [7]. Description: Inhibition of EZH2 in human DU-145 cells expressing Hsp90 assessed as reduction in side population at 500 nM after 3 days by Hoechst staining based flow cytometry. Type of assay: cell-based. The procedure, abridged:
as §2

The target is the same in assay [8]. Description: Inhibition of EZH2 in human ARCaPE cells expressing Hsp90 assessed as decrease in spheroid growth at 500 nM for 3 days and cells were treated pre-spheroid suspension by microscopic analysis. The class given is cell-based. The procedure, abridged:
as §1

Another assay deals with M12. Description: Inhibition of extracellular Hsp90 in human M12 cells expressing Hsp90 assessed as reduction in side population ast 1 uM after 3 days by Hoechst staining based flow cytometry.
Assay [9] deals with ARCaPE. As to the kind of experiment: Inhibition of extracellular Hsp90 in human ARCaPE cells expressing Hsp90 assessed as increase in spheroid growth at 1 uM for 3 days and cells were treated post spheroid suspension by microscopic analysis. Type of assay: cell-based. The method, boiled down: as §1
Assay [10] has as its system ARCaPE. Description: Inhibition of extracellular Hsp90 in human ARCaPE cells expressing Hsp90 assessed as decrease in spheroid growth at 1 uM for 3 days and cells were treated pre-spheroid suspension by microscopic analysis. Type of assay: cell-based. The method, boiled down: as §1
The subject of assay [11] is ARCaPE. Description: Inhibition of extracellular Hsp90 in human ARCaPE cells expressing Hsp90 assessed as decrease in spheroid growth at 1 uM for 3 days and cells were treated under continuous condition by microscopic analysis. The class given is cell-based. The procedure, abridged: as §1
Assay [12] relates to DU-145. Description: Inhibition of extracellular Hsp90 in human DU145 cells expressing Hsp90 assessed as decrease in spheroid growth at 1 uM for 3 days and cells were treated under continuous condition by microscopic analysis. Type of assay: cell-based. The method, boiled down:
as §1

The subject of assay [13] is DU-145. Description: Inhibition of extracellular Hsp90 in human DU-145 cells expressing Hsp90 assessed as reduction in side population ast 1 uM after 3 days by Hoechst staining based flow cytometry. Type of assay: cell-based. The method, boiled down:
as §2

The subject of assay [14] is DU-145. As to the kind of experiment: Inhibition of extracellular Hsp90 in human DU145 cells expressing Hsp90 assessed as decrease in spheroid growth at 1 uM for 3 days and cells were treated pre-spheroid suspension by microscopic analysis. Type of assay: cell-based. The procedure, abridged:
as §1

Activity calls are given as the source filed them. No cut-off for these calls is given here.

Sequence of Histone-lysine N-methyltransferase EZH2 (Homo sapiens) (Q15910 whole entry, looked up): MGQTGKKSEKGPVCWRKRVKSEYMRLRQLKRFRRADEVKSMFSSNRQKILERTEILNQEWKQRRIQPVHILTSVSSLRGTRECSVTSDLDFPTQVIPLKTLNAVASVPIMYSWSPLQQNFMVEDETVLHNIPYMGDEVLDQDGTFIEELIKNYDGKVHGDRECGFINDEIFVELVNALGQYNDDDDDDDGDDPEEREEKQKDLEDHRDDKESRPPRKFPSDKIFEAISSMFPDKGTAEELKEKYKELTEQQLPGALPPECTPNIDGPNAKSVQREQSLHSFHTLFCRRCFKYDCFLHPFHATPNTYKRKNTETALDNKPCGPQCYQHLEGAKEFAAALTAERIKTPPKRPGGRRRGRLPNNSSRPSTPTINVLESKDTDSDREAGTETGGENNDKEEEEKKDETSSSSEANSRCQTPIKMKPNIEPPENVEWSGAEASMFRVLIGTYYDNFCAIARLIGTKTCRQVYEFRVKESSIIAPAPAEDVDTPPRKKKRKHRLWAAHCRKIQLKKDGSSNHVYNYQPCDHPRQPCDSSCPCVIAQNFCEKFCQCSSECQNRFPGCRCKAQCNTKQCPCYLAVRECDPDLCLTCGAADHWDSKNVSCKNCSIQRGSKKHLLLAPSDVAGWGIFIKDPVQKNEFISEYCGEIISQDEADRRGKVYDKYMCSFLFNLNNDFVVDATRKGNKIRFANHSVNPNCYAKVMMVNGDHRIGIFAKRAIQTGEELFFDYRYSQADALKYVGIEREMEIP

For the molecule `CCCc1cc(C)[nH]c(=O)c1CNC(=O)c1cc(-c2ccnc(N3CCN(C)CC3)c2)cc2c1cnn2C(C)C`, the inhibition entry in assay [1], in [2], in assay [3], in assay [4], in assay [5] and in assay [6] was “Active” throughout. The inhibition result in [7] and in assay [8] was “Active” each time.
Turning to `COC1=C2C[C@@H](C)C[C@H](OC)[C@H](O)[C@@H](C)/C=C(\C)[C@H](OC(N)=O)[C@@H](OC)/C=C\C=C(/C)C(=O)NC(=CC1=O)C2=O`, the inhibition entry with M12, with ARCaPE [10], in the assay on ARCaPE [11], in the assay on DU-145 [12], in the assay with DU-145 [13] and in the assay with DU-145 [14] was “Active” in each case. In the assay on ARCaPE [9], the inhibition result is “inactive”.
